According to paper PMC9444296 (Investigative Radiology, 2022):
“Also recorded” adds a separate entry of the source.

Experiments:
CAV1.2 = CAV1.2 (Homo sapiens, UniProt Q13936); test: SAFETYscan E/IC50 assay, CAV1.2; format: biochemical; conditions: concentration range 0.005 to 100 μM
Method in brief: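 Contract-laboratory in vitro panel of 78 targets, run in agonist and/or antagonist modes under provider SOPs over 0.005 to 100 μM. Panel formats included enzyme fragment complementation, FLIPR-based cellular assays, kinase binding and enzymatic assays.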

[1] = Biodistribution in SD rats; format: in vivo, rat; conditions: for AUC(0–48h) / AUCINF / Cmax / Gd concentration in the brain: SD rat; for AUC(0–48h) / AUCINF / Cmax: 0.1 mmol/kg single IV, Gd by ICP-MS; for Gd concentration in the brain: 0.1 mmol/kg IV, ICP-MS (LLOQ 0.1 μg/g)
Method in brief: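 Rats, 30 in total (3/sex/group), received a single IV injection of 0.1 mmol/kg. Blood and tissues were taken predose and at 10 and 30 min and 2, 6 and 48 h. Gd was measured by ICP-MS, and parameters came from noncompartmental analysis.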

[2] = Pharmacokinetics in SD rats; format: in vivo, rat; conditions: for AUC: AUC 0-4h; for AUC / AUCINF / C0 / Cl / MRT / T1/2 / Vz: Gd by ICP-MS, NCA, n = 3
Method in brief: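 SD rats (3/sex) received a single IV dose of 0.04, 0.1 or 0.2 mmol/kg. Jugular blood was drawn predose and at 2, 5, 10, 15, 30 and 45 min and 1, 2, 3 and 4 h. Parameters were derived by noncompartmental analysis.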

[3] = Plasma protein binding, rat plasma; format: in vitro ADME; conditions: 37°C, 3 min, 10 kDa ultrafiltration, Gd by ICP-OES, n = 4
Method in brief: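 Test compound at 50, 80 or 110 μM was incubated with human, dog or rat plasma (alongside HSA 40 mg/mL and PBS) at 37°C for 3 min. Mixtures were kept overnight and centrifuged to remove insolubles. Gd was measured by ICP-OES, and the binding ratio was taken as bound over total concentration.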

[4] = test system: 78 common biological targets; test: SAFETYscan 78-target panel; format: biochemical; conditions: 0.005 to 100 μM
CYP2C9 = CYP2C9 (Homo sapiens, UniProt P11712); test: CYP2C9 inhibition in human liver microsomes; conditions: 0.01, 0.1, 1, 10, and 100 μM, pooled human liver microsomes 0.5 mg/mL
[5] = SD rat ♀, 0.04 mmol/kg single IV
[6] = SD rat ♀, 0.1 mmol/kg single IV
[7] = SD rat ♀, 0.2 mmol/kg single IV
[8] = SD rat ♂, 0.04 mmol/kg single IV
[9] = SD rat ♂, 0.1 mmol/kg single IV
[10] = SD rat ♂, 0.2 mmol/kg single IV

Sequence of CYP2C9 (P11712 whole entry): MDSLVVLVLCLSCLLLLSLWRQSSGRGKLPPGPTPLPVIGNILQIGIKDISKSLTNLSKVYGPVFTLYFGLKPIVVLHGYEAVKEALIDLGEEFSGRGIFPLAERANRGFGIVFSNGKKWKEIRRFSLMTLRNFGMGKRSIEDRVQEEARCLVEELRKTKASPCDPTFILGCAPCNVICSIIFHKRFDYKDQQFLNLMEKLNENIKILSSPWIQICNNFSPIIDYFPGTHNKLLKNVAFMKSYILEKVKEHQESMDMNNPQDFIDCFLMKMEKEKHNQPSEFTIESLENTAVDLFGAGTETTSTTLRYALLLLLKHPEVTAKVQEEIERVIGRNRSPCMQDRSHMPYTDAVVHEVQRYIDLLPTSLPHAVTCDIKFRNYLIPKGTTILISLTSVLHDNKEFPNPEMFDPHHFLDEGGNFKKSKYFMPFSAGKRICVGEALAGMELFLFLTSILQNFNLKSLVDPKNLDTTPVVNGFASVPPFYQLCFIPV
Sequence of CAV1.2 (P54289 957-1103): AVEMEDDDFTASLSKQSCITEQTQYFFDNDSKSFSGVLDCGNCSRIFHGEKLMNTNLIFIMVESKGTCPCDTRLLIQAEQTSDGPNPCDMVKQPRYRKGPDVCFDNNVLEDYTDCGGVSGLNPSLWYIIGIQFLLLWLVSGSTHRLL
Sequence of CAV1.2 (Q08289 whole entry, further chain, the tested form may be a part): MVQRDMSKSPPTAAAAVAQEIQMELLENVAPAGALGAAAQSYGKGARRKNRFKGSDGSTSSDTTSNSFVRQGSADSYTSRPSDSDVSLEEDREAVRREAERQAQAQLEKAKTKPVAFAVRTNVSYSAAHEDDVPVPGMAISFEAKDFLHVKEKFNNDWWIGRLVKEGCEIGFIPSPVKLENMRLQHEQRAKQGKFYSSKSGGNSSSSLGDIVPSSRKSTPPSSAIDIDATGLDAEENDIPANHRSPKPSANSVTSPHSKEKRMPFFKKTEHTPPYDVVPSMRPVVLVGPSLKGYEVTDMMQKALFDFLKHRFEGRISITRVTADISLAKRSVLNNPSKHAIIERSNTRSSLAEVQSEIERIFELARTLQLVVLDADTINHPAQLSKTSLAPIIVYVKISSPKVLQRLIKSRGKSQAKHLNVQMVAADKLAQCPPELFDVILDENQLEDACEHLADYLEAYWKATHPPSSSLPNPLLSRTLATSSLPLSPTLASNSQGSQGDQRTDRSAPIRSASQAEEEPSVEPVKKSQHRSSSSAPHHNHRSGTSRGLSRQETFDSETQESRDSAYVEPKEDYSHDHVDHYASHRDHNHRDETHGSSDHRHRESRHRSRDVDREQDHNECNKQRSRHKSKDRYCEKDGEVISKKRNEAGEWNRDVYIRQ
Sequence of CAV1.2 (Q13936 whole entry, the tested form may be a part): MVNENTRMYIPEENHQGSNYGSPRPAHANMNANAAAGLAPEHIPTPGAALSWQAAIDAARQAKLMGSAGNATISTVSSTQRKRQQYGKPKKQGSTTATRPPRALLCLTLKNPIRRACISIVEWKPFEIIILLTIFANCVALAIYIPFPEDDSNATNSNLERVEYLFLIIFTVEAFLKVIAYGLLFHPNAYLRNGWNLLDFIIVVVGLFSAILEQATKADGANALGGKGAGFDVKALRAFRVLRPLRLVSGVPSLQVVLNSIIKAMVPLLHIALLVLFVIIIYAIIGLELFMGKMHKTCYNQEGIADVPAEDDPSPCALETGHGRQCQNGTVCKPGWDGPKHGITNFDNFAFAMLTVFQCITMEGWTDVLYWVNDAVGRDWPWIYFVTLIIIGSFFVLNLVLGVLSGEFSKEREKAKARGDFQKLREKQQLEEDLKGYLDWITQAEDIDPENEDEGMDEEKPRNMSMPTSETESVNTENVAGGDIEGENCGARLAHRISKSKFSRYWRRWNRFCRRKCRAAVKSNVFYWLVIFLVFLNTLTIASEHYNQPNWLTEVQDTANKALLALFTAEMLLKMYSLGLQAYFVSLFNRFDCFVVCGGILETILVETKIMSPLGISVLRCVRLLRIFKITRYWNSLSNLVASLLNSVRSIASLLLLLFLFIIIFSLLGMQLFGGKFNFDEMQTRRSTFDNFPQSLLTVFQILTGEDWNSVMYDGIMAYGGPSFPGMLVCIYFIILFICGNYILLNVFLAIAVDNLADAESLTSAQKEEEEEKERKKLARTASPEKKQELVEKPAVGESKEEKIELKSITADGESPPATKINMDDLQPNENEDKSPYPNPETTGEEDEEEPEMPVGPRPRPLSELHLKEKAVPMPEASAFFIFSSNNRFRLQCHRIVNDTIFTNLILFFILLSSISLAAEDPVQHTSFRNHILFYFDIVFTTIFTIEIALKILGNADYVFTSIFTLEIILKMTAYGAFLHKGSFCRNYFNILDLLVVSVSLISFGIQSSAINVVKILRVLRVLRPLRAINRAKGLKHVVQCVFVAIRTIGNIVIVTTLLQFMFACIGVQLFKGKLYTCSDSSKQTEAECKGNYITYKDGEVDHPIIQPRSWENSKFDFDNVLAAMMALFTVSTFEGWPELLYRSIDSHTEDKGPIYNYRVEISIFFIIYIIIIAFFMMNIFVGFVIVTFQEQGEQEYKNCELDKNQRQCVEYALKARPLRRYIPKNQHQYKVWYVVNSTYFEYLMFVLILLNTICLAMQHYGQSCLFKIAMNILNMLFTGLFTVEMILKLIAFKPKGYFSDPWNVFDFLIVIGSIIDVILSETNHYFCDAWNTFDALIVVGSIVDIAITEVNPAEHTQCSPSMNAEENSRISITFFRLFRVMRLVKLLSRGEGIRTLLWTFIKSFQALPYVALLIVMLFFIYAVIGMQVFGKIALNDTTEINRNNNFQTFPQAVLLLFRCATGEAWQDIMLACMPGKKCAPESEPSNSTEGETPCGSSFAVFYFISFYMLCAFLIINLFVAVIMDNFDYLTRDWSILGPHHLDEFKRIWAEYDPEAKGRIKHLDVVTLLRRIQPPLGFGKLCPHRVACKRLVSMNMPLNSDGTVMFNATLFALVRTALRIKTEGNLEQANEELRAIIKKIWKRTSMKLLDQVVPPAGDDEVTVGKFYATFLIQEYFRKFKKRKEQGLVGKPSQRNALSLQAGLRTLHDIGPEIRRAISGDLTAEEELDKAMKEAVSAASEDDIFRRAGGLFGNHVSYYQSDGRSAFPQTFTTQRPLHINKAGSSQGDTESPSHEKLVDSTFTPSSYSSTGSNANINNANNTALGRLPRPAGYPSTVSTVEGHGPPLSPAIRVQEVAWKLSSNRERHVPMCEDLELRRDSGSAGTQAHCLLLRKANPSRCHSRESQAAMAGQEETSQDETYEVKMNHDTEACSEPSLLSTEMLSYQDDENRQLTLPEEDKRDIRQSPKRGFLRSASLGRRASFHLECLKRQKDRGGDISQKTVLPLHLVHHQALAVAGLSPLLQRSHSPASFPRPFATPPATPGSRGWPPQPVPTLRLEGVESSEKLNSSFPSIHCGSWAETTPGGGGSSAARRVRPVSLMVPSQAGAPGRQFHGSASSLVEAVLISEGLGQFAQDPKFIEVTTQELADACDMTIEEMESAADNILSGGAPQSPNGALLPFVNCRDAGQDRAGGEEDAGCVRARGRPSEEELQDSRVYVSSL
Sequence of CAV1.2 (P54289 25-956): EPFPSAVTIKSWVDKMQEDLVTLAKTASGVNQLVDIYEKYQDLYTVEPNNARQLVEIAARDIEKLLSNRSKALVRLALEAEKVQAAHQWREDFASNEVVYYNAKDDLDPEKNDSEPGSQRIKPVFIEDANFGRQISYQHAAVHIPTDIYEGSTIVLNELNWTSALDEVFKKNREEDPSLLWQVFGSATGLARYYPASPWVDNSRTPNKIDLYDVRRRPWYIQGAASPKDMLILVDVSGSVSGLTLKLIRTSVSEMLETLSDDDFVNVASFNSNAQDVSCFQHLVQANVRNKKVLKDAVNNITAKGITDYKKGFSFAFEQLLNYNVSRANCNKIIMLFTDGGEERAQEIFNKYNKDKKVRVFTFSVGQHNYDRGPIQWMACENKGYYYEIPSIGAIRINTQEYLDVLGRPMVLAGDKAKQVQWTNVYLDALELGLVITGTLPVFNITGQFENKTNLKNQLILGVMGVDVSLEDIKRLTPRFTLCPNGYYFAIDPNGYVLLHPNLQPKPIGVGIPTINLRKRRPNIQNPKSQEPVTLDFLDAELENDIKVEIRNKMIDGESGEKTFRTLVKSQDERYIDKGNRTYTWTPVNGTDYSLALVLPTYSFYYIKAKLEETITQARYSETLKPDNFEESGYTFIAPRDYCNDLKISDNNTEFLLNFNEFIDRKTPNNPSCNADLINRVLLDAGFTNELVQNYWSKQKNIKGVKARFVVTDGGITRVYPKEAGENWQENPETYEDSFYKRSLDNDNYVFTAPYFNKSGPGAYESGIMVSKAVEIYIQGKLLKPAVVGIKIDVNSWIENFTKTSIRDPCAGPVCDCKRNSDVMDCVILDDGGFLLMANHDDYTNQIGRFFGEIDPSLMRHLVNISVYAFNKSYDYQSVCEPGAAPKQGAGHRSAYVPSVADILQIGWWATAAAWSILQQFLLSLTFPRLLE

Q: For ZD2-N3-Gd(HP-DO3A) [MT218], which inhibition rate (CAV1.2) is on record?
A: The inhibition rate was 15.58%.

Q: And the “AUC(0–48h)” value ([1]; Brain)?
A: The value was 0.86 µg·h/g.

Q: What about the AUCINF ([1]; Brain) of the same substance?
A: The AUCINF was 0.87 µg·h/g.

Q: And the Cmax ([1]; Brain)?
A: Its Cmax is 1.10 µg/g.

Q: And the “AUC(0–48h)” value ([1]; Fat)?
A: The value was 3.18 µg·h/g.

Q: What about the AUCINF ([1]; Fat) of the same substance?
A: Its AUCINF is 3.23 µg·h/g.

Q: And the Cmax ([1]; Fat)?
A: The Cmax was 4.07 µg/g.

Q: And the “AUC(0–48h)” value ([1]; Gonads)?
A: Its value is 11.78 µg·h/g.

Q: What about the AUCINF ([1]; Gonads) of the same substance?
A: The AUCINF was 17.48 µg·h/g.

Q: And the Cmax ([1]; Gonads)?
A: The Cmax was 7.22 µg/g.

Q: And the “AUC(0–48h)” value ([1]; Heart)?
A: The value was 7.15 µg·h/g.

Q: And the AUCINF ([1]; Heart)?
A: Its AUCINF is 7.56 µg·h/g.

Q: What about the Cmax ([1]; Heart) of the same substance?
A: Its Cmax is 7.54 µg/g.

Q: And the “AUC(0–48h)” value ([1]; Kidney)?
A: Its value is 481.54 µg·h/g.

Q: What about the AUCINF ([1]; Kidney) of the same substance?
A: Its AUCINF is 2936.07 µg·h/g.

Q: And the Cmax ([1]; Kidney)?
A: The Cmax was 74.89 µg/g.

Q: What about the “AUC(0–48h)” value ([1]; Liver) of the same substance?
A: Its value is 17.22 µg·h/g.

Q: And the AUCINF ([1]; Liver)?
A: Its AUCINF is 27.86 µg·h/g.

Q: What about the Cmax ([1]; Liver) of the same substance?
A: The Cmax was 4.73 µg/g.

Q: And the “AUC(0–48h)” value ([1]; Lung)?
A: Its value is 17.81 µg·h/g.

Q: And the AUCINF ([1]; Lung)?
A: The AUCINF was 19.50 µg·h/g.

Q: What about the Cmax ([1]; Lung) of the same substance?
A: The Cmax was 14.28 µg/g.

Q: And the “AUC(0–48h)” value ([1]; Lymph nodes)?
A: The value was 27.63 µg·h/g.

Q: And the AUCINF ([1]; Lymph nodes)?
A: The AUCINF was 51.39 µg·h/g.

Q: And the Cmax ([1]; Lymph nodes)?
A: The Cmax was 12.53 µg/g.

Q: What about the “AUC(0–48h)” value ([1]; Muscle) of the same substance?
A: Its value is 4.27 µg·h/g.

Q: And the AUCINF ([1]; Muscle)?
A: Its AUCINF is 4.29 µg·h/g.

Q: And the Cmax ([1]; Muscle)?
A: The Cmax was 5.51 µg/g.

Q: And the “AUC(0–48h)” value ([1]; Plasma)?
A: Its value is 34.06 µg·h/mL.

Q: What about the AUCINF ([1]; Plasma) of the same substance?
A: Its AUCINF is 34.18 µg·h/mL.

Q: And the Cmax ([1]; Plasma)?
A: The Cmax was 44.96 µg/mL.

Q: And the “AUC(0–48h)” value ([1]; Prostate)?
A: Its value is 12.05 µg·h/g.

Q: And the AUCINF ([1]; Prostate)?
A: Its AUCINF is 13.12 µg·h/g.

Q: And the Cmax ([1]; Prostate)?
A: The Cmax was 6.05 µg/g.

Q: What about the “Gd concentration in the brain” value ([1]; 2 hours post-injection) of the same substance?
A: Its value is “reached LLOQ”.

Q: And the “Gd concentration in the brain” value ([1]; 6 hours post-injection)?
A: The value was “No detectable Gd deposition; also recorded: undetectable”.

Q: What about the “AUC(0–48h)” value ([1]; Skeleton) of the same substance?
A: Its value is 11.83 µg·h/g.

Q: What about the AUCINF ([1]; Skeleton) of the same substance?
A: The AUCINF was 12.16 µg·h/g.

Q: And the Cmax ([1]; Skeleton)?
A: Its Cmax is 4.58 µg/g.

Q: What about the “AUC(0–48h)” value ([1]; Skin) of the same substance?
A: Its value is 28.54 µg·h/g.

Q: And the AUCINF ([1]; Skin)?
A: Its AUCINF is 30.96 µg·h/g.

Q: And the Cmax ([1]; Skin)?
A: Its Cmax is 17.21 µg/g.

Q: And the “AUC(0–48h)” value ([1]; Small intestine)?
A: The value was 13.99 µg·h/g.

Q: What about the AUCINF ([1]; Small intestine) of the same substance?
A: The AUCINF was 19.76 µg·h/g.

Q: And the Cmax ([1]; Small intestine)?
A: The Cmax was 6.44 µg/g.

Q: What about the “AUC(0–48h)” value ([1]; Spleen) of the same substance?
A: Its value is 15.18 µg·h/g.

Q: What about the AUCINF ([1]; Spleen) of the same substance?
A: The AUCINF was 35.21 µg·h/g.

Q: And the Cmax ([1]; Spleen)?
A: Its Cmax is 4.14 µg/g.

Q: And the “AUC(0–48h)” value ([1]; Stomach)?
A: Its value is 12.99 µg·h/g.

Q: And the AUCINF ([1]; Stomach)?
A: The AUCINF was 15.13 µg·h/g.

Q: What about the Cmax ([1]; Stomach) of the same substance?
A: The Cmax was 10.87 µg/g.

Q: And the “Gd concentration in the tested tissues besides the kidneys” value ([1]; rats, biodistribution study, level to which it decreased, time not given)?
A: Its value is no more than 1.0 µg/g.

Q: What about the AUC [2, 5] of the same substance?
A: The AUC was 10.94 µg·h/mL.

Q: And the AUC [2, 6]?
A: The AUC was 27.84 µg·h/mL.

Q: What about the AUC [2, 7] of the same substance?
A: The AUC was 58.60 µg·h/mL.

Q: And the AUC [2, 8]?
A: The AUC was 11.08 µg·h/mL.

Q: And the AUC [2, 9]?
A: Its AUC is 28.86 µg·h/mL.

Q: What about the AUC [2, 10] of the same substance?
A: The AUC was 53.17 µg·h/mL.

Q: And the “AUC Ratio” value ([2]; AUC(dose)/AUC(low dose), SD rat ♀, 0.04 mmol/kg)?
A: The value was 1.

Q: And the “AUC Ratio” value ([2]; AUC(dose)/AUC(low dose), SD rat ♂, 0.04 mmol/kg)?
A: The value was 1.

Q: And the “AUC Ratio” value ([2]; AUC(high dose)/AUC(low dose), SD rat ♀, 0.2 mmol/kg)?
A: The value was 5.36.

Q: And the “AUC Ratio” value ([2]; AUC(high dose)/AUC(low dose), SD rat ♂, 0.2 mmol/kg)?
A: Its value is 4.80.

Q: And the “AUC Ratio” value ([2]; AUC(middle dose)/AUC(low dose), SD rat ♀, 0.1 mmol/kg)?
A: Its value is 2.55.

Q: And the “AUC Ratio” value ([2]; AUC(middle dose)/AUC(low dose), SD rat ♂, 0.1 mmol/kg)?
A: The value was 2.61.

Q: And the AUCINF [2, 5]?
A: Its AUCINF is 11.13 µg·h/mL.

Q: And the C0 [2, 5]?
A: The C0 was 75.09 µg/mL.

Q: What about the Cl [2, 5] of the same substance?
A: Its Cl is 568.10 mL/h/kg.

Q: And the MRT [2, 5]?
A: The MRT was 17.4 min.

Q: And the T1/2 [2, 5]?
A: Its T1/2 is 16.8 min.

Q: And the Vz [2, 5]?
A: Its Vz is 224.22 mL/kg.

Q: What about the AUCINF [2, 6] of the same substance?
A: The AUCINF was 28.02 µg·h/mL.

Q: What about the C0 [2, 6] of the same substance?
A: Its C0 is 158.07 µg/mL.

Q: What about the Cl [2, 6] of the same substance?
A: The Cl was 575.39 mL/h/kg.

Q: And the MRT [2, 6]?
A: Its MRT is 20.4 min.

Q: And the T1/2 [2, 6]?
A: The T1/2 was 19.2 min.

Q: What about the Vz [2, 6] of the same substance?
A: Its Vz is 273.35 mL/kg.

Q: And the AUCINF [2, 7]?
A: Its AUCINF is 58.71 µg·h/mL.

Q: What about the C0 [2, 7] of the same substance?
A: Its C0 is 209.22 µg/mL.

Q: And the Cl [2, 7]?
A: Its Cl is 552.59 mL/h/kg.

Q: What about the MRT [2, 7] of the same substance?
A: Its MRT is 25.8 min.

Q: What about the T1/2 [2, 7] of the same substance?
A: Its T1/2 is 19.2 min.

Q: And the Vz [2, 7]?
A: Its Vz is 256.40 mL/kg.

Q: And the AUCINF [2, 8]?
A: Its AUCINF is 11.18 µg·h/mL.

Q: What about the C0 [2, 8] of the same substance?
A: Its C0 is 49.09 µg/mL.

Q: What about the Cl [2, 8] of the same substance?
A: The Cl was 578.42 mL/h/kg.

Q: And the MRT [2, 8]?
A: Its MRT is 22.2 min.

Q: What about the T1/2 [2, 8] of the same substance?
A: The T1/2 was 18 min.

Q: What about the Vz [2, 8] of the same substance?
A: The Vz was 243.09 mL/kg.

Q: What about the AUCINF [2, 9] of the same substance?
A: Its AUCINF is 29.01 µg·h/mL.

Q: What about the C0 [2, 9] of the same substance?
A: The C0 was 115.85 µg/mL.

Q: And the Cl [2, 9]?
A: The Cl was 550.32 mL/h/kg.

Q: What about the MRT [2, 9] of the same substance?
A: The MRT was 24 min.

Q: What about the T1/2 [2, 9] of the same substance?
A: The T1/2 was 18.6 min.

Q: What about the Vz [2, 9] of the same substance?
A: The Vz was 240.18 mL/kg.

Q: What about the AUCINF [2, 10] of the same substance?
A: The AUCINF was 53.23 µg·h/mL.

Q: What about the C0 [2, 10] of the same substance?
A: The C0 was 248.60 µg/mL.

Q: What about the Cl [2, 10] of the same substance?
A: Its Cl is 591.30 mL/h/kg.

Q: And the MRT [2, 10]?
A: Its MRT is 22.2 min.

Q: And the T1/2 [2, 10]?
A: The T1/2 was 18 min.

Q: And the Vz [2, 10]?
A: The Vz was 255.24 mL/kg.

Q: And the “mean plasma elimination half-life (t1/2)” value ([2]; rats, 0.1 mmol/kg IV)?
A: The value was 18.6 min.

Q: And the “binding ratio to plasma proteins” value ([3]; 50 μM)?
A: The value was 28.44%.

Q: What about the “binding ratio to plasma proteins” value ([3]; 80 μM) of the same substance?
A: Its value is 27.12%.

Q: What about the “binding ratio to plasma proteins” value ([3]; 110 μM) of the same substance?
A: Its value is 25.68%.

Q: And the “target-specific secondary pharmacologic activity” value [4]?
A: The value was “did not exhibit any notable target-specific secondary pharmacologic activity”.

Q: And the “inhibition of CYP2C9 activity” value (CYP2C9)?
A: Its value is “did not inhibit”.
